According to ChEMBL document CHEMBL4257587 (J Med Chem, 2018):
≈ marks a conversion by molar mass, not a printed value. Calls of active or inactive are those of the source.

Assays:
[1] = system: HepG2; test: cells; assay type: ADME, cell-based; settings: Homo sapiens, HepG2, 48 h
[2] = system: Mycobacterium tuberculosis; test: Antimycobacterial activity against Mycobacterium tuberculosis H37Rv ATCC 25618 after 6 days by resazurin-based assay; assay type: functional; settings: H37Rv ATCC 25618, 144 h
[3] = physchem; settings: buffer, pH 7.4
[4] = Intrinsic clearance in mouse liver microsomes at 0.5 uM preincubated with NADPH and measured up to 30 mins by LC-MS/MS analysis; assay type: ADME, microsome
[5] = system: HepG2; test: Cytotoxicity against human HepG2 cells assessed as effect on membrane permeability after 48 hrs by TOTO-3 iodide-staining based cell health assay; assay type: ADME; settings: HepG2, 48 h
[6] = system: HepG2; test: Cytotoxicity against human HepG2 cells assessed as effect on mitochondrial membrane potential after 48 hrs by TMRM-staining based cell health assay; assay type: ADME; settings: HepG2, 48 h
[7] = Intrinsic clearance in human liver microsomes at 0.5 uM preincubated with NADPH and measured up to 30 mins by LC-MS/MS analysis; assay type: ADME, microsome
[8] = Half life in C57BL/6 mouse at 3.6 mg/kg, iv by LC-MS/MS analysis; assay type: ADME, organism-based; settings: in vivo
In short: (§1)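 Female C57BL/6 mice (18−20 g), single intravenous dose in 5% DMSO/20% Encapsin. Tail-vein whole blood (25 μL) was taken from each mouse (n = 5) at 5, 15 and 30 min and 1, 2, 4 and 8 h postdose, and compound concentration was measured in peripheral whole blood.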

[9] = Volume of distribution at steady state in C57BL/6 mouse at 3.6 mg/kg, iv by LC-MS/MS analysis; assay type: ADME, organism-based; settings: in vivo, read-out: Vdss
In short: as §1

[10] = AUC in C57BL/6 mouse at 18.7 mg/kg, po via gavage by LC-MS/MS analysis; assay type: ADME, organism-based; settings: in vivo
[11] = Cmax in C57BL/6 mouse at 18.7 mg/kg, po via gavage by LC-MS/MS analysis; assay type: ADME, organism-based; design: dose 18.7 mg/kg, route oral; settings: in vivo
[12] = Oral bioavailability in C57BL/6 mouse at 18.7 mg/kg via gavage by LC-MS/MS analysis; assay type: ADME, organism-based; settings: in vivo
[13] = Clearance in C57BL/6 mouse at 3.6 mg/kg, iv by LC-MS/MS analysis; assay type: ADME, organism-based; settings: in vivo
In short: as §1

[14] = Volume of distribution at steady state in C57BL/6 mouse at 4.5 mg/kg, iv by LC-MS/MS analysis; assay type: ADME, organism-based; settings: in vivo, read-out: Vdss
[15] = Half life in C57BL/6 mouse at 4.5 mg/kg, iv by LC-MS/MS analysis; assay type: ADME, organism-based; settings: in vivo
[16] = Oral bioavailability in C57BL/6 mouse at 45 mg/kg via gavage by LC-MS/MS analysis; assay type: ADME, organism-based; settings: in vivo
[17] = AUC in C57BL/6 mouse at 45 mg/kg, po via gavage by LC-MS/MS analysis; assay type: ADME, organism-based; settings: in vivo
[18] = Clearance in C57BL/6 mouse at 4.5 mg/kg, iv by LC-MS/MS analysis; assay type: ADME, organism-based; settings: in vivo
[19] = Cmax in C57BL/6 mouse at 45 mg/kg, po via gavage by LC-MS/MS analysis; assay type: ADME, organism-based; design: dose 45 mg/kg, route oral; settings: in vivo
[20] = system: Mycobacterium tuberculosis; test: Antibacterial activity against Mycobacterium tuberculosis H37Rv infected in C57BL/6 mouse assessed as reduction in colony forming units administered orally once daily for 8 days starting following day after infection and measured at 24 hrs post last dose relative to untreated control; assay type: functional
In short: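 Female C57BL/6 mice, 8−10 weeks old, infected intratracheally with 100 000 CFU of H37Rv. Oral dosing once daily for 8 days began 1 day post-infection. Lungs were harvested 24 h after the last dose, homogenised and plated on 7H11 with 10% OADC and 0.4% charcoal for 18 days at 37 °C. Log10 CFU was fitted to a sigmoidal dose-response curve, and ED99 was defined as a 2-log CFU drop versus untreated.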

SMILES	MIC90 [2] [µM]	CLH [4] [mL/min/g]	CLH [7] [mL/min/g]	further results
FC(F)(F)Oc1ccc(Oc2ccc(CN3CCC4(CCCCO4)CC3)cc2)cc1	0.31 (≈ 0.131 µg/mL)	1.2	1.7	IC50 [1]: 38.7 µM; solubility kinetic at 1 h [3]: < 1 µM; IC50 [5]: 43.7 µM; IC50 [6]: 46.3 µM
Cc1cc(CN2CCC3(CC2)OCCc2sccc23)c(C)n1-c1ccccn1	14 (≈ 5.51 µg/mL)	–	–	–
FC(F)(F)Oc1ccc(Oc2ccc(CN3CCC4(CCCCC4)CC3)cc2)cc1	0.1 (≈ 0.0419 µg/mL)	2.8	0.5	IC50 [1]: 25.9 µM; solubility kinetic at 1 h [3]: < 1 µM; IC50 [5]: 28.3 µM; IC50 [6]: 21.8 µM
FC(F)(F)Oc1ccc(Oc2ccc(CN3CCC4(CCCO4)CC3)cc2)cc1	1.3 (≈ 0.53 µg/mL)	0.6	1.5	IC50 [1]: 96.9 µM; IC50 [5]: 133 µM; IC50 [6]: 141 µM
c1ccc2c3c([nH]c2c1)C1(CCN(Cc2ccc4c(c2)OCCO4)CC1)OCC3	93 (≈ 36.3 µg/mL)	–	–	–
CC1(CCNCc2ccc3c(c2)OCCO3)OCCc2sccc21 (stereo not given)	> 5	–	–	–
c1cc2c(s1)CCOC2CCNCc1ccc2c(c1)OCCO2 (stereo not given)	> 5	–	–	–
O=S(=O)(c1ccc2c(c1)OCCO2)N1CCC2(CC1)OCCc1sccc12	> 10	–	–	–
Cc1cc(CN2CCC3(CC2)OCCc2sccc23)c(C)n1-c1cccnc1	14 (≈ 5.51 µg/mL)	–	–	–
Clc1ccc2c(CN3CCC4(CC3)OCCc3sccc34)c[nH]c2c1	0.31 (≈ 0.116 µg/mL)	10.3	1.3	–
c1cc2c(s1)CCOC21CCNCC1	> 5	–	–	–
Cc1ccc(CN2CCC3(CC2)OCCc2sccc23)cc1C	0.08 (≈ 0.0262 µg/mL)	> 30	18.9	–
Cc1ccc(CN2CCC3(CC2)OCCc2sccc23)cc1	0.2 (≈ 0.0627 µg/mL)	> 30	22.5	–
FC(F)(F)Oc1ccc(Oc2ccc(CN3CCCCC3)cc2)cc1	> 5	–	–	IC50 [1]: 44.2 µM; solubility kinetic at 1 h [3]: 156 µM (≈ 54.8 µg/mL); IC50 [5]: 46.3 µM; IC50 [6]: 49.5 µM
c1cc2c(s1)CCOC21CCN(Cc2ccc3c(c2)CCCC3)CC1	0.02 (≈ 0.00707 µg/mL)	> 30	22.6	–
FC(F)(F)Oc1ccc(Oc2ccc(CN3CCC4(CC3)OCCCO4)cc2)cc1	0.65 (≈ 0.275 µg/mL)	< 0.5	< 0.5	IC50 [1]: 26.3 µM; solubility kinetic at 1 h [3]: 53 µM (≈ 22.4 µg/mL); IC50 [5]: 25.7 µM; IC50 [6]: 28.8 µM
O=C1OCCC12CCN(Cc1ccc(Oc3ccc(OC(F)(F)F)cc3)cc1)CC2	> 5	–	–	IC50 [1]: 74.1 µM; solubility kinetic at 1 h [3]: 121 µM (≈ 51 µg/mL); IC50 [5]: 75.9 µM; IC50 [6]: > 200 µM
FS(F)(F)(F)(F)c1ccc(CN2CCC3(CC2)OCCc2sccc23)cc1	0.14 (≈ 0.0596 µg/mL)	18.2	3	–
Cc1cc(CN2CCC3(CC2)OCCc2sccc23)c(C)n1-c1ccc(F)cc1	3 (≈ 1.23 µg/mL)	–	–	–
c1cc2c(s1)CCOC21CCN(Cc2ccc3c(c2)OCCO3)C1 (stereo not given)	> 5	–	–	–
COc1ccc2c(c1)CCOC21CCN(Cc2ccc3c(c2)OCCO3)CC1	> 10	–	–	–
c1cc2c(s1)CCOC21CCN(Cc2ccc3c(c2)CCCO3)CC1	0.23 (≈ 0.0818 µg/mL)	> 30	2.9	–
O=C(c1ccc2c(c1)OCCO2)N1CCC2(CC1)OCCc1sccc12	> 80	–	–	–
FC(F)(F)Oc1ccc(Oc2ccc(CN3CCC4(CCNC4)CC3)cc2)cc1	> 5	–	–	IC50 [1]: 4.9 µM; solubility kinetic at 1 h [3]: 117 µM (≈ 47.6 µg/mL); IC50 [5]: 5.7 µM; IC50 [6]: 6.6 µM
CN1CCCC2(CCN(Cc3ccc(Oc4ccc(OC(F)(F)F)cc4)cc3)CC2)C1	2.5 (≈ 1.09 µg/mL)	–	–	IC50 [1]: 6.9 µM; solubility kinetic at 1 h [3]: 205 µM (≈ 89.1 µg/mL); IC50 [5]: 8 µM; IC50 [6]: 12.2 µM

SMILES	MIC90 [2] [µM]	CLH [4] [mL/min/g]	CLH [7] [mL/min/g]	further results
CC(C)(C)c1ccc(CN2CCC3(CCOCC3)CC2)cc1	5 (≈ 1.51 µg/mL)	2.25	0.95	IC50 [1]: > 200 µM; solubility kinetic at 1 h [3]: ≥ 399 µM; IC50 [5]: > 200 µM; IC50 [6]: > 200 µM
c1ccc(Oc2ccc(CN3CCC4(CC3)OCCc3sccc34)cc2)cc1	0.05 (≈ 0.0196 µg/mL)	28.8	12	half-life [8]: 3.9 h; Vd [9]: 19.4 L/kg; AUC [10]: 100 ng·h/mL; Cmax [11]: 50 ng/mL; bioavailability [12]: 1.5%; clearance [13]: 67.7 mL/min/kg
Brc1ccc(Nc2ccc(CN3CCC4(CC3)OCCc3sccc34)cc2)cc1	0.2 (≈ 0.0939 µg/mL)	0.9	1.5	Vd [14]: 12 L/kg; half-life [15]: 7.3 h; bioavailability [16]: 84.6%; AUC [17]: 17900 ng·h/mL; clearance [18]: 19.8 mL/min/kg; Cmax [19]: 1020 ng/mL
CC(c1ccc(C(F)(F)F)cc1)N1CCC2(CC1)OCCc1sccc12 (stereo not given)	0.63 (≈ 0.24 µg/mL)	18.1	4.6	–
O=C(Nc1ccc2c(c1)OCCO2)N1CCC2(CC1)OCCc1sccc12	> 10	–	–	–
CC(C)(C)c1ccc(CN2CCC3(CCCOC3)CC2)cc1	0.63 (≈ 0.19 µg/mL)	48	7.3	IC50 [1]: > 200 µM; solubility kinetic at 1 h [3]: 363 µM (≈ 109 µg/mL); IC50 [5]: > 200 µM; IC50 [6]: > 200 µM
Cc1ccc(CN2CCC3(CC2)OCCc2sccc23)[nH]1	> 5	28.7	4.1	–
c1ccc2oc(CN3CCC4(CC3)OCCc3sccc34)cc2c1	2.7 (≈ 0.917 µg/mL)	–	–	–
CC(C)(C)c1ccc(CN2CCC3(CC2)OCCCO3)cc1	2.5 (≈ 0.759 µg/mL)	13.5	1.4	IC50 [1]: > 200 µM; solubility kinetic at 1 h [3]: 374 µM (≈ 113 µg/mL); IC50 [5]: > 200 µM; IC50 [6]: > 200 µM
CC(C)(C)c1ccc(CN2CCC3(CC2)OCCc2sccc23)cc1	0.02 (≈ 0.00711 µg/mL)	> 30	9.9	–
c1ccc(CN2CCC3(CC2)OCCc2sccc23)cc1	> 5	–	–	–
c1cc2c(s1)CCOC21CCN(Cc2cnc3c(c2)OCCO3)CC1	> 5	–	–	–
NNC(=O)c1ccncc1	–	–	–	Activity [20]: Active
c1ccc2c(CN3CCC4(CC3)OCCc3sccc34)c[nH]c2c1	0.94 (≈ 0.318 µg/mL)	7	3.1	–
CC(C)(C)c1ccc(CN2CCC3(CC2)OCCCCO3)cc1	5 (≈ 1.59 µg/mL)	27	4.1	IC50 [1]: 166 µM; solubility kinetic at 1 h [3]: 194 µM (≈ 61.6 µg/mL); IC50 [5]: > 200 µM; IC50 [6]: 170 µM
c1ccc2c(c1)CCOC21CCN(Cc2ccc3c(c2)OCCO3)CC1	0.94 (≈ 0.33 µg/mL)	–	–	–
Cn1cc(CN2CCC3(CC2)OCCc2sccc23)c2ccccc21	0.63 (≈ 0.222 µg/mL)	> 30	4.5	–
FC(F)(F)Oc1ccc(Oc2ccc(CN3CCC4(CC3)OCCO4)cc2)cc1	> 5	–	–	IC50 [1]: 46.9 µM; solubility kinetic at 1 h [3]: 52 µM (≈ 21.3 µg/mL); IC50 [5]: 49.8 µM; IC50 [6]: 53.8 µM
Cc1ccccc1CN1CCC2(CC1)OCCc1sccc12	> 5	–	–	–
CN1C(=O)C=CCC12CCN(Cc1ccc(Oc3ccc(OC(F)(F)F)cc3)cc1)CC2	> 5	–	–	IC50 [1]: 39.4 µM; solubility kinetic at 1 h [3]: 87 µM (≈ 38.8 µg/mL); IC50 [5]: 29.2 µM; IC50 [6]: 36.3 µM
c1ccc2oc(CN3CCC4(CC3)OCCc3ccsc34)cc2c1	> 100	–	–	–
COc1ccc(-n2c(C)cc(CN3CCC4(CC3)OCCc3sccc34)c2C)cc1	3 (≈ 1.27 µg/mL)	–	–	–
Cc1cccc(CN2CCC3(CC2)OCCc2sccc23)c1	0.63 (≈ 0.197 µg/mL)	> 30	5.2	–
Cc1cc(CN2CCC3(CC2)OCCc2sccc23)c(C)n1-c1ccccc1	3 (≈ 1.18 µg/mL)	–	–	–
